# Measurements: ChEMBL document CHEMBL1152867, “Targeting QseC signaling and virulence for antibiotic development” (Science, 2008)
# Active and inactive are the calls of the source. The rule behind the calls is not given here.
# What was measured:
# Escherichia coli [1] = test: Antibacterial activity against Escherichia coli infected in New Zealand white rabbit assessed as inhibition of bacterial colonization in ileum at 20 mg/kg administered 3 hrs post-bacterial challenge; assay type: functional, organism-based; design: dose 20 mg/kg
# [2] = Clearance in CD1 mouse at 20 mg/kg, iv administered as bolus dose; assay type: ADME, organism-based; design: dose 20 mg/kg, route intravenous; conditions: in vivo
# In short: (§1)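 Groups of three were bled terminally by cardiac puncture at set times. Plasma was acetonitrile-precipitated with internal standard and quantified by electrospray LC/MS/MS against a plasma standard curve (10-1000 ng/ml). Noncompartmental analysis was used.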
# Salmonella typhimurium [3] = test: Antibacterial activity against Salmonella Typhimurium SL1344 infected in 129x1/SvJ mouse assessed as reduction of bacterial CFU in liver at 20 mg/kg, po after 48 hrs relative to control; assay type: functional
# Escherichia coli [4] = test: Antibacterial activity against Escherichia coli infected in New Zealand white rabbit assessed as inhibition of bacterial colonization in cecum at 20 mg/kg administered along with bacterial challenge; assay type: functional, organism-based; design: dose 20 mg/kg; conditions: Caecum
# [5] = target: Beta-2 adrenergic receptor (Homo sapiens) (UniProt P07550); test: Activation of human beta-2-adrenergic receptor expressed in HEK293 cells assessed as cAMP release at 5 uM; assay type: functional, cell-based
# In short: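 Live HEK293 cells carried an EPAC-based cAMP BRET reporter and expressed endogenous β2 or exogenous β1 or β3 adrenergic receptors. Cells were exposed to test compound alone at 5 μM. Values are means of triplicates, representative of 3 experiments.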
# Escherichia coli [6] = test: Inhibition of epinephrine-induced EspA protein secretion in Escherichia coli 8624 at 5 nM by Western blot; assay type: functional, organism-based
# In short: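 Secreted proteins in cell-free supernatant were TCA-precipitated and immunoblotted with rabbit polyclonal anti-EspA and anti-EspB, with ECL detection.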
# Escherichia coli [7] = test: Antibacterial activity against Escherichia coli infected in New Zealand white rabbit assessed as inhibition of bacterial colonization in ileum at 20 mg/kg pretreated before 3 hrs of bacterial challenge; assay type: functional, organism-based; design: dose 20 mg/kg
# Escherichia coli [8] = test: Antibacterial activity against Escherichia coli infected in New Zealand white rabbit assessed as inhibition of bacterial colonization in ileum at 20 mg/kg administered 24 hrs post-bacterial challenge; assay type: functional, organism-based; design: dose 20 mg/kg
# Mus musculus [9] = test: Toxicity in CD1 mouse assessed as platelet count at 20 mg/kg, po administered daily once for 5 days measured 3 days after final dose; assay type: organism-based; design: dose 20 mg/kg, route oral; conditions: in vivo, 72 h
# In short: (§2)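 Female CD-1 mice (~22 g), three per group, given 20 mg/kg by oral gavage once daily for 5 days. Vehicle-only mice served as controls. Animals were weighed and observed daily. Three days after the last dose they were weighed and sacrificed. Blood was taken for chemistry and complete blood counts, and organs were weighed.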
# Escherichia coli [10] = test: Antibacterial activity against Escherichia coli 8624 assessed as induction of SOS response; assay type: functional, organism-based
# Escherichia coli [11] = test: Bacteriostatic activity against Escherichia coli 8624 at 1 uM; assay type: functional, organism-based
# Mus musculus [12] = test: Toxicity in CD1 mouse assessed as serum total protein levels at 20 mg/kg, po administered daily once for 5 days measured 3 days after final dose; assay type: organism-based; design: dose 20 mg/kg, route oral; conditions: in vivo, 72 h; in short: as §2
# Mus musculus [13] = test: Toxicity in CD1 mouse assessed as mean corpuscular volume at 20 mg/kg, po administered daily once for 5 days measured 3 days after final dose; assay type: organism-based; design: dose 20 mg/kg, route oral; conditions: in vivo, 72 h; in short: as §2
# Escherichia coli [14] = test: Inhibition of AI3-induced Qsec-dependent virulence gene flhDC expression in Escherichia coli at 5 pM by quantitative real-time PCR; assay type: functional, organism-based
# Escherichia coli [15] = test: Inhibition of epinephrine-induced Qsec-dependent virulence gene ler expression in Escherichia coli at 5 pM by quantitative real-time PCR; assay type: functional, organism-based
# [16] = test system: Francisella tularensis subsp. tularensis SCHU S4; test: Inhibition of virulence gene mip expression in Francisella tularensis SCHU S4 at 5 pM by quantitative real-time PCR; assay type: functional, organism-based
# Mus musculus [17] = test: Toxicity in CD1 mouse assessed as change in spleen weight at 20 mg/kg, po administered daily once for 5 days measured 3 days after final dose; assay type: organism-based; design: dose 20 mg/kg, route oral; conditions: in vivo, 72 h; in short: as §2
# [18] = test system: Francisella tularensis subsp. tularensis SCHU S4; test: Inhibition of virulence gene iglC expression in Francisella tularensis SCHU S4 at 5 pM by quantitative real-time PCR; assay type: functional, organism-based
# Salmonella typhimurium [19] = test: Antibacterial activity against Salmonella Typhimurium SL1344 infected in 129x1/SvJ mouse assessed as survival at 20 mg/kg, po administered 3 hrs pre and 3 hrs post-bacterial challenge measured after 24 hrs; assay type: functional
# In short: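 Female 129x1/SvJ mice, 7–9 weeks old, were infected intraperitoneally with 10^8 cfu S. typhimurium SL1344. The test agent was given orally at 20 mg/kg in 5% DMSO/23% PEG400/70% Na bicarbonate pH 9/2% Tween 80, 3 h before and 3 h after infection. Controls were drug alone and infection alone. Groups of 10 mice were used and the experiment was repeated twice. Morbidity and death were recorded daily, and survivors were euthanized at day 12.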
# Mus musculus [20] = test: Toxicity in CD1 mouse assessed as neutrophil counts at 20 mg/kg, po administered daily once for 5 days measured 3 days after final dose; assay type: organism-based; design: dose 20 mg/kg, route oral; conditions: in vivo, 72 h; in short: as §2
# Mus musculus [21] = test: Toxicity in CD1 mouse assessed as glucose levels at 20 mg/kg, po administered daily once for 5 days measured 3 days after final dose; assay type: organism-based; design: dose 20 mg/kg, route oral; conditions: in vivo, 72 h; in short: as §2
# Mus musculus [22] = test: Toxicity in CD1 mouse assessed as albumin levels at 20 mg/kg, po administered daily once for 5 days measured 3 days after final dose; assay type: organism-based; design: dose 20 mg/kg, route oral; conditions: in vivo, 72 h
# [23] = target: Beta-3 adrenergic receptor (Homo sapiens) (UniProt P13945); test: Effect on BRL-37344-induced human beta-3-adrenergic receptor activation expressed in HEK293 cells assessed as cAMP release at 5 uM; assay type: functional, cell-based
# In short: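 HEK293 cells carried an EPAC-based cAMP BRET reporter. The agonist for β1 (exogenous) was 1 nM dobutamine, for β2 (endogenous) 100 nM terbutaline, and for β3 (exogenous) 10 nM BRL37344. Each agonist was given alone or with 5 μM compound. Live-cell cAMP was read as triplicate means, representative of 3 experiments.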
# Mus musculus [24] = test: Toxicity in CD1 mouse assessed as monocyte counts at 20 mg/kg, po administered daily once for 5 days measured 3 days after final dose; assay type: organism-based; design: dose 20 mg/kg, route oral; conditions: in vivo, 72 h; in short: as §2
# [25] = test system: Francisella tularensis subsp. tularensis SCHU S4; test: Antibacterial activity against Francisella tularensis SCHU S4 infected C3H HeN mouse assessed as survival at 20 mg/kg, po administered single dose 3 hrs post-bacterial measured after 9 days; assay type: functional
# [26] = test system: Francisella tularensis subsp. tularensis SCHU S4; test: Inhibition of virulence gene qseC expression in Francisella tularensis SCHU S4 at 5 pM by quantitative real-time PCR; assay type: functional, organism-based
# Escherichia coli [27] = test: Bacteriostatic activity against Escherichia coli 8624 at 1 uM in presence of epinephrine; assay type: functional, organism-based
# [28] = AUC in CD1 mouse at 5 mg/kg, iv administered as bolus dose; assay type: ADME, organism-based; design: dose 5 mg/kg, route intravenous; conditions: plasma; in short: as §1
# [29] = Terminal half life in CD1 mouse at 20 mg/kg, po; assay type: ADME, organism-based; design: dose 20 mg/kg, route oral; conditions: in vivo, read-out: beta t1/2
# In short: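 Terminal cardiac bleeds were taken in groups of three at set times. Plasma was acetonitrile-precipitated with internal standard and analysed by LC/MS/MS against a spiked-plasma standard curve. Parameters came from noncompartmental analysis.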
# Mus musculus [30] = test: Toxicity in CD1 mouse assessed as calcium levels at 20 mg/kg, po administered daily once for 5 days measured 3 days after final dose; assay type: organism-based; design: dose 20 mg/kg, route oral; conditions: in vivo, 72 h; in short: as §2
# [31] = AUC in CD1 mouse at 10 mg/kg, iv administered as bolus dose; assay type: ADME, organism-based; design: dose 10 mg/kg, route intravenous; conditions: plasma; in short: as §1
# Mus musculus [32] = test: Toxicity in CD1 mouse assessed as change in thymus weight at 20 mg/kg, po administered daily once for 5 days measured 3 days after final dose; assay type: organism-based; design: dose 20 mg/kg, route oral; conditions: in vivo; in short: as §2
# [33] = test system: Francisella tularensis subsp. tularensis SCHU S4; test: Bacteriostatic activity against Francisella tularensis SCHU S4 at 1 uM in presence of epinephrine; assay type: functional, organism-based
# Chain of Beta-3 adrenergic receptor (Homo sapiens) (P13945 whole entry, looked up): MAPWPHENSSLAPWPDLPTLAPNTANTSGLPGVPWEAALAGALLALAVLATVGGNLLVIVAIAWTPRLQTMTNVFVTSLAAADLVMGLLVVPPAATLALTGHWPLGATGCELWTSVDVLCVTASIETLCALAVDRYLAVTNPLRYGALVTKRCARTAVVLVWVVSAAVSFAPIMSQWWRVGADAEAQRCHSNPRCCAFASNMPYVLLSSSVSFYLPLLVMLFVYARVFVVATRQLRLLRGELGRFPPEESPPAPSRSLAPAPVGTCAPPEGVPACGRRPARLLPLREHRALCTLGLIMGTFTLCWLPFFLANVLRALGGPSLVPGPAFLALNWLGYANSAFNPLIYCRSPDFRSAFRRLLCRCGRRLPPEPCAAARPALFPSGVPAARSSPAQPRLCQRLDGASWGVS
# Chain of Beta-2 adrenergic receptor (Homo sapiens) (P07550 whole entry, looked up): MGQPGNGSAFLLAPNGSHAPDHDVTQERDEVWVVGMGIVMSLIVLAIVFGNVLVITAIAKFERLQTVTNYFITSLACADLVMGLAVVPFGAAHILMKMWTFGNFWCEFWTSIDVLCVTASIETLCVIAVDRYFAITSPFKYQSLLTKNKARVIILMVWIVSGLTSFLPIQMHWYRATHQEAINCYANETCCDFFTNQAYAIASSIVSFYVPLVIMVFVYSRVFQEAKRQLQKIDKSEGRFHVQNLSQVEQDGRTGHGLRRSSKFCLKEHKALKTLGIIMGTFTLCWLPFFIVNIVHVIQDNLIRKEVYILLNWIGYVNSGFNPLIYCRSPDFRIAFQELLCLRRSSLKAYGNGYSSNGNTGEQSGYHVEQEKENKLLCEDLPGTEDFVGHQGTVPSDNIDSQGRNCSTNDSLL
smiles,measurement,setting,value
O=S(=O)(Nc1ccccc1)c1ccc(NC(=S)Nc2ccccc2)cc1,Activity,Escherichia coli [1],inactive
same,clearance,[2],1.48 mL/min
same,fold change (FC),Salmonella typhimurium [3],10
same,Activity,Escherichia coli [4],inactive
same,Activity,[5],inactive
same,Activity,Escherichia coli [6],Active
same,Activity,Escherichia coli [7],inactive
same,Activity,Escherichia coli [8],inactive
same,Activity,Mus musculus [9],1075 K/uL
same,Activity,Escherichia coli [10],inactive
same,Activity,Escherichia coli [11],inactive
same,Activity,Mus musculus [12],4.4 g/dL
same,Activity,Mus musculus [13],51.7 fL
same,Activity,Escherichia coli [14],Active
same,Activity,Escherichia coli [15],Active
same,Activity,[16],Active
same,Activity,Mus musculus [17],Non-toxic
same,Activity,[18],Active
same,Activity,Salmonella typhimurium [19],80%
same,Activity,Mus musculus [20],9.3%
same,Activity,Mus musculus [21],287 mg/dL
same,Activity,Mus musculus [22],2.6 g/dL
same,Activity,[23],inactive
same,Activity,Mus musculus [24],8.1%
same,Activity,[25],80%
same,Activity,[26],Active
same,Activity,Escherichia coli [27],inactive
same,AUC,[28],1090 ng·h/mL
same,half-life,[29],4.92 h
same,Activity,Mus musculus [30],9.6 mg/dL
same,AUC,[31],2400 ng·h/mL
same,Activity,Mus musculus [32],Non-toxic
same,Activity,[33],inactive
